Experimental data from different studies.
Each line is one published result; the experiments were not run side by side.
Target: Serine/threonine-protein kinase N2 (PKN2, Homo sapiens, UniProt Q16513)

Structure (SMILES) | effect on | technique | concentration | remaining binding [%]
CN(C)C(=O)Cn1cc(-c2nc(C3(c4ccc(-c5cnc(N)nc5)cc4)CC3)no2)cn1 | cell-free assay | competition with immobilised ligand | 1 µM | 77
C[C@@H](c1ccc(-n2cnc3c(N)ncnc32)cc1)N1CCc2nn(C)c(Cc3ccccc3)c2C1=O | binding | competition with immobilised ligand | 0.1 µM | 84
CN(c1nccc(-c2cnn3ncccc23)n1)C1CC1 | binding | – | 1 µM | 89
COc1cnc(Nc2cccc(S(N)(=O)=O)c2)nc1N1CCN(c2ccccc2)CC1 | binding | competition with immobilised ligand | 1 µM | 100
CN(C)c1nccc(-c2cnc3ncccn23)n1 | binding | – | 1 µM | 93
O=C(Nc1c[nH]nc1C(=O)NC1CCNCC1)c1cc(F)cc(F)c1 | binding | competition with immobilised ligand | 1 µM | 100
CN(C)c1ncc(F)c(-c2cnn3ncccc23)n1 | binding | – | 1 µM | 100
O=C(NCCCN1CCOCC1)c1ccc(Nc2nccc(-c3cc4ccccc4s3)n2)cc1 | binding | competition with immobilised ligand | 1 µM | 53
FC(F)(F)Oc1cccc(-c2cnc3ccc(-c4ccncc4)nn23)c1 | cell-free assay | competition with immobilised ligand | 5 µM | 91
CC1CCCN1c1nccc(-c2cnn3ncccc23)n1 (stereo not shown) | binding | – | 1 µM | 89
Cn1nc(C(=O)NCc2ccc(C(=O)O)cc2)cc1-c1ccc2[nH]ccc2c1 | cell-free assay | competition with immobilised ligand | 0.1 µM | 100
c1cncc(-c2cccc(Nc3nccc(NC4CCCCC4)n3)c2)c1 | binding | competition with immobilised ligand | 10 µM | 43
Cc1c(NC(=O)c2cc(C(N)=O)nc3cc(F)ccc23)c(C(F)(F)F)nn1Cc1ccc(C#N)cc1 | cell-free assay | competition with immobilised ligand | 1 µM | 81
O=C(NCCCN1CCOCC1)c1ccc(Nc2ncc(Cl)c(-c3ccc(Cl)s3)n2)cc1 | binding | competition with immobilised ligand | 1 µM | 36
CC(=O)Nc1c(C(C)=O)c(=O)n(C)c2nc(-c3ccc(Cl)cc3Cl)c(-c3ccc(Cl)cc3)cc12 | cell-free assay | competition with immobilised ligand | 1 µM | 100
C[C@H]1CCN(c2nccc(-c3cnn4ncccc34)n2)C1 | binding | – | 1 µM | 95
CN([C@@H]1CCc2c(CC(=O)O)c3cc(S(C)(=O)=O)ccc3n2C1)S(=O)(=O)c1ccc(F)cc1 | cell-free assay | competition with immobilised ligand | 1 µM | 100
O=C(c1ccc(Nc2ncc(Cl)c(-c3ccc(Cl)s3)n2)cc1)N1CCC(N2CCCC2)CC1 | binding | competition with immobilised ligand | 1 µM | 56
O=C(NCCCC1CCCCC1)c1ccc(CNC(=O)c2cnn(-c3ccccc3)c2C(F)(F)F)cc1 | cell-free assay | competition with immobilised ligand | 0.1 µM | 100
N[C@H]1CCN(c2nccc(-c3cnn4ncccc34)n2)C1 | binding | – | 1 µM | 71
COc1cccc(CNC(=O)c2nc3scc(COCc4ccc(C(=O)O)cc4)c3c(=O)[nH]2)c1 | cell-free assay | competition with immobilised ligand | 1 µM | 98
CN(CCCC(F)(F)F)c1nccc(-c2cnn3ncccc23)n1 | binding | – | 1 µM | 74
